The list is not random: actives were taken first. Their share in the collection is about 3.4%.
ANO1 activ = mouse TMEM16A channel activation, primary screen | B-score at 10 µM | Q8BHY3 | AID 623877 | HEK293 TMEM16A/YFP-H148Q/I152L, iodide quench fluorescence; hits give low values | 0.3% of 340,000 active;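 active = fluorescence-ratio B-score plate-corrected deviation score at least 3 library SD below zero, with starting fluorescence score within 5 deviations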;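 note: channel opened by trigger with iodide after compound preincubation; score built on the fluorescence ratio of max minus min over baseline; more negative score means more quench and so TMEM16A activation or potentiation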
HTR2A ag = activates the mouse 5-HT2A serotonin receptor | CHO-K1 mHTR2A beta-arrestin complementation, luminescence; percent of 30 µM serotonin response | activation, % at 7.6 µM | 0.66% of 360,000 active;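 active = activation above a run cutoff, the mean activation of all tested compounds plus 3 SD, cut at about 14% in these data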;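 note: 0% = plate median of compound wells and 100% = 30 µM serotonin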
MC4R antag cAMP = antagonists of human melanocortin 4 receptor (MC4R); P32245; MC4R-expressing cells, MTII-stimulated cAMP, LANCE TR-FRET; inhibition, % at 6.5 µM; 0.48% of 360,000 active;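 active = inhibition above its plate's cutoff, the mean of tested wells on that plate plus 3 SD, cut at about 29% in these data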;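 note: 0% = Melanotan II alone and 100% = Melanotan II plus saturating MCL0020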
Target sequence (P32245 whole entry, looked up): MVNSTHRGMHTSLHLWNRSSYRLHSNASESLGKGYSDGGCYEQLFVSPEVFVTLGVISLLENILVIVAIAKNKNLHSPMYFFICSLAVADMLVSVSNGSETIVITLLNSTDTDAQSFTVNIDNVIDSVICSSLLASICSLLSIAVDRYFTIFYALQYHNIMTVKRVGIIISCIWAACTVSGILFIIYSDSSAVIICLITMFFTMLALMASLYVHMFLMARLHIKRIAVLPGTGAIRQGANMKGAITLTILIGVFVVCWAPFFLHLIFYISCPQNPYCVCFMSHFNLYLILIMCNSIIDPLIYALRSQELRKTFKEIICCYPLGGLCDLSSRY
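Material – human MC4R-expressing U2OS cells · Repeats – no replicates · Detection – TR-FRET with Eu-cAMP and labeled anti-cAMP, 671 nm · Times – compound 30 min, challenge 1 h, detection 1 h · Compound – single nominal compound dose of 6.5 µM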
MIN6 prolif-1 = induces beta-cell replication in MIN6 cells. proliferation, % at 10 µM. MIN6 cells proliferation, ATPlite luminescence, 48 h; cells starved in 0.2% serum; 100% = growth in 10% serum. 0.29% of 330,000 active. AID 2380;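 active = compounds whose signal lies at least 3.5 SD above the mean of all wells on their plate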;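 note: 0% = DMSO-treated cells in low-serum medium and 100% = 10% serum control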
ANO1 block = inhibitors of mouse TMEM16A calcium-activated chloride channel | 1.2% of 310,000 active | normalized B-score (activity score, 25-100; higher = stronger inhibition) at 10 µM | AID 588511 | HEK293 TMEM16A/YFP iodide influx fluorescence, ionomycin;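 active = ratio plate-corrected score three or more library SD toward inhibition, starting fluorescence score within five deviations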;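 note: score derived from kinetic fluorescence span divided by baseline fluorescence per well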
MC4R barr agon = human MC4R agonism via beta-arrestin; P32245; U2OS MC4R beta-arrestin complementation, luminescence; percent of melanotan II response, DMSO zero; activation, % at 8.9 µM; 0.98% of 360,000 active; AID 540308;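 active = activation above a per-plate cutoff, the mean activation of sample wells on that plate plus 3 SD, cut at about 8% in these data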
MIN6 prolif-2 = confirmation of inducers of beta-cell replication in MIN6 cells; shares compounds with MIN6 prolif-1; MIN6 beta-cell proliferation, ATPlite luminescence, 48 h; cells kept in 0.2% serum; scaled between 0.2% and 10% serum; proliferation increase, % at 50 µM; 920 tested, under 10 active; AID 463095;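 active = proliferation increase above 40% at any of the four tested concentrations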
Starred values were filed as active, the others as inactive; i = inactive; / = not tested or not shown.

SMILES	ANO1 activ	HTR2A ag	MC4R antag cAMP	MIN6 prolif-1	ANO1 block	MC4R barr agon	MIN6 prolif-2
COc1ccc(C(=O)N2CCC2)cc1S(=O)(=O)NCc1ccc(Cl)cc1	i	-1	9	8.2*	/	-2	-2
C=CCNC(=O)c1ccccc1NC(=O)COc1ccccc1	i	1	-7	8.4*	i	-2	1
COc1ccccc1Nc1nc(C)nc2c1oc1ccccc12	i	-1	5	10*	i	0	3
CC1(C)CN2C(=O)c3ccccc3C2(C)S1 (stereo unspecified)	i	5	-2	8.0*	i	-1	0
CCn1c(=O)n(CC)c2cc(N3CCCC3)c(NC(=O)c3cccc(OC)c3)cc21	i	5	0	17*	i	0	-6
CCCCn1c(-c2nonc2N)nc2ccccc21	i	2	-2	8.1*	i	2	-4
COc1ccc(OC)c(NC(=O)CCNS(=O)(=O)c2ccc3c(c2)CC(C)N3C(C)=O)c1 (stereo unspecified)	/	4	4	/	/	0	/
O=C1[C@@H]2Cc3c([nH]c4ccccc34)C(c3ccccc3)N2C(=O)CN1C1CCN(Cc2ccccc2)CC1 (stereo partly specified)	/	-8	-6	-4	i	3	/
CCn1c(=O)[nH]c(=O)c2c(N)c(C(=O)c3cc(F)ccc3F)sc21	i	-2	-23	9.1*	i	-4	2
O=C(Cn1cnc2c(OCc3ccccc3)ncnc21)N[C@H](CO)Cc1cc2ccccc2[nH]1	i	-2	5	-4	/	0	/
O=C(NCCC1CCCCN1S(=O)(=O)c1ccccc1)C(=O)NC1CC1 (stereo unspecified)	i	6	4	12*	i	0	-1
COc1ccc(-c2ccc3c(c2)c(-c2cccs2)c(-c2cc(OC)cc(OC)c2)n3C)cc1	i	1	-2	-3	/	-2	/
Cn1c(SCC(=O)c2ccccc2)nnc1C1COc2ccccc2O1 (stereo unspecified)	i	-4	15	5.6*	i	-1	0
COc1ccc(-c2csc(NC(=O)CS(=O)(=O)c3ccccc3)n2)cc1OC	/	1	7	/	/	-2	/
Cc1cc(=O)n(Cc2ccccc2)c2ccccc12	i	-2	6	9.2*	i	0	3
Cc1ccc(OC(C)C(=O)Nc2ccc3c(c2)n(C)c(=O)n3C)cc1C (stereo unspecified)	i	0	3	7.8*	i	0	0
O=C(NCc1ccco1)c1c(O)c2cccc3c2n(c1=O)CCC3	i	3	6	8.8*	i	-2	0
COc1ccc(-c2oc3c(c2C#CC(C)(C)O)C(OC)CCC3)cc1 (stereo unspecified)	/	-7	/	/	/	/	/
Cc1ccc(CSc2nccc(-c3c(C)nc4ccccn34)n2)cc1	i	2	7	1	i	2	/
CCOc1ccccc1CNC(=O)CNC(=O)c1cccs1	i	-1	11	17*	i	-2	1
CC(C)NC(=O)Nc1ccc2c(c1)C(=O)N([C@H](C)CO)C[C@H](C)[C@@H](CN(C)S(=O)(=O)c1cn(C)cn1)O2	/	-3	4	2	/	0	/
CN(C)C(/C=C/Nc1cccc([N+](=O)[O-])c1)=C(C#N)C#N	i	0	-2	8.1*	i	-2	1
c1csc(Cc2nn3c(-c4ccncc4)nnc3s2)c1	i	-1	-4	7.3*	i	0	4
COc1ccc(N(CC(=O)N2CCN(c3cccc(C)c3C)CC2)S(=O)(=O)c2c(C)noc2C)cc1	i	0	6	-3	i	-1	/
CCOC(=O)c1c(C)n(-c2ccc(C)cc2)c2ccc(OCC(O)CNCCCO)cc12 (stereo unspecified)	i	-7	2	-6	i	3	/
SMILES	ANO1 activ	HTR2A ag	MC4R antag cAMP	MIN6 prolif-1	ANO1 block	MC4R barr agon	MIN6 prolif-2
Cc1nc2ccc(NC(=O)c3cccs3)cc2s1	i	-6	-1	-2	i	-5	/
O=C(O)C1CCN(C(=O)c2ccc3c(c2)OCO3)CC1	i	-12	-5	-1	i	-4	/
CCOc1ccc(NC(=O)CCCN2C(=O)C(c3ccccc3)Oc3cccnc32)cc1 (stereo unspecified)	i	-4	-4	-1	i	-2	/
O=S(=O)(Nc1cccc(-n2cnnn2)c1)c1cc(Br)ccc1Br	i	3	3	-3	i	-2	/
Cc1cc(C)nc(N/N=C/c2ccccc2)n1	i	2	1	3	i	-3	/
COc1ccc(OC)c(C2C(C(=O)Nc3ccccc3OC)=C(C)Nc3nc(CCCO)nn32)c1 (stereo unspecified)	i	5	3	-4	i	0	/
O=C(CN1CCc2ccccc2C1)Nc1ccccc1F	i	12	4	0	i	0	/
CC(C)Cn1c(N)c(/C=N/NC(=O)c2ccc(Cl)cc2)c(=O)n(C)c1=O	i	2	-2	6.5*	i	-1	-1
CCOc1ccc2ncc(S(=O)(=O)c3ccccc3)c(N3CCC4(CC3)OCCO4)c2c1	/	/	/	0.0*	i	/	-6
COc1ccc(C(=O)Cc2cc(OC)c(OC)cc2[N+](=O)[O-])cc1	i	-3	7	1	i	1	/
COc1ccc(S(=O)(=O)N2CCC[C@@H]2C(=O)N2CCC[C@H]2C(=O)NCc2ccncc2)cc1C	/	3	/	/	/	/	/
Cc1ccc(S(=O)(=O)N2[C@@H](c3ccc(Br)cc3)C(C(=O)O)=CC[C@H]2c2ccc(Cl)cc2)cc1	/	0	13	-5	/	0	/
Cc1ccc(OCCNC(=O)c2ccc(NC(=O)CC3SC(N4CCCC4)=NC3=O)cc2)cc1 (stereo unspecified)	i	-1	15	-3	i	0	/
CN1CCN(CC(O)COC(c2ccccc2)c2ccccc2)CC1 (stereo unspecified)	i	-3	-1	8.2*	i	-1	-2
COc1ccc(CNC(=O)CN(CCC(C)C)S(=O)(=O)c2ccc3c(c2)OCCO3)cc1	i	-6	5	5.3*	i	-1	-6
COc1ccc(-c2cnnn2-c2ccc(N)cc2)cc1OC	i	4	-1	7.6*	i	-1	5
O=C(Nc1ccc(C(=O)O)cc1)Nc1ccc([N+](=O)[O-])cc1	i	0	1	-4	i	-2	/
Cc1cc(C)c2nc(N3C(=O)C(O)=C(C(=O)c4ccco4)C3c3cccc(O)c3)sc2c1 (stereo unspecified)	i	-5	8	-5	/	-1	/
COc1ccccc1C(=O)NCC(C)(C)CN=C1NS(=O)(=O)c2ccccc21	i	-8	20	6.6*	i	-1	-2

Compound activity as filed in PubChem BioAssay.
